Activity calls are given as the source filed them. No cut-off for these calls is given here.
How the values were obtained:
MCF7 [1] = experiment: Cytotoxicity against human MCF7 cells by Alamar blue assay; format: functional, cell-based
Summary of the method: (§1)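 MCF-7 cells in improved MEM (Richter's) with L-glutamine, 10% FBS and 1% penicillin/streptomycin. 1-3×10^3 cells/well preincubated 24 h at 37 °C, 5% CO2. DMSO solutions added in duplicate at 0.001–50 μM final, then 72 h exposure. AlamarBlue added for 6 h; fluorescence read ex 530/em 590 nm. IC50 by sigmoidal fit of % growth against time-zero and vehicle.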

A549 [2] = experiment: Cytotoxicity against human A549 cells by Alamar blue assay; format: functional, cell-based
Summary of the method: (§2)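 A549 cells in Ham's F-12 (Kaighn's) with 10% FBS and 1% penicillin/streptomycin. Seeded at 1-3×10^3 cells/well for 24 h at 37 °C, 5% CO2. Compound in DMSO added in duplicate at 0.001–50 μM final, then 72 h. Fresh medium plus AlamarBlue for 6 h; fluorescence ex 530/em 590 nm. % growth relative to time-zero and vehicle; IC50 from Hill-equation non-linear fit.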

[3] = Enhancement of DNA binding affinity in presence of Cu2+/Ni2+
A549 [4] = experiment: Cytotoxicity against human A549 cells after 72 hrs; format: functional, cell-based; settings: A549, 72 h; summary of the method: as §2
MCF7 [5] = experiment: Cytotoxicity against human MCF7 cells after 24 hrs in presence of CuCl2; format: functional, cell-based; settings: MCF7, 24 h
MCF7 [6] = experiment: Cytotoxicity against human MCF7 cells after 72 hrs; format: functional, cell-based; settings: MCF7, 72 h; summary of the method: as §1
MCF7 [7] = experiment: Cytotoxicity against human MCF7 cells after 72 hrs in presence of CuCl2; format: functional, cell-based; settings: MCF7, 72 h
Summary of the method: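 MCF-7 cells in Richter's improved MEM with 10% FBS. Compound given with 10 μM CuCl2 for 72 h at 37 °C, 5% CO2, in duplicate. AlamarBlue for 6 h, fluorescence ex 530/em 590 nm. IC50 by non-linear Hill fit of % growth referenced to time-zero and vehicle wells.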

A549 [8] = experiment: Cytotoxicity against human A549 cells after 24 hrs; format: functional, cell-based; settings: A549, 24 h
MCF7 [9] = experiment: Cytotoxicity against human MCF7 cells after 24 hrs; format: functional, cell-based; settings: MCF7, 24 h
A549 [10] = experiment: Cytotoxicity against human A549 cells after 24 hrs in presence of CuCl2; format: functional, cell-based; settings: A549, 24 h
A549 [11] = experiment: Cytotoxicity against human A549 cells after 72 hrs in presence of CuCl2; format: functional, cell-based; settings: A549, 72 h
Summary of the method: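 A549 cells in Ham's F-12 (Kaighn's) with 10% FBS and penicillin/streptomycin. Compound plus 10 μM CuCl2 for 72 h at 37 °C, 5% CO2, in duplicate. Viability by AlamarBlue fluorescence (ex 530/em 590 nm) after 6 h. IC50 from non-linear fit of % growth versus time-zero and vehicle controls.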

| Activity [3] | SMILES | IC50 (MCF7 [1]) [µM] | IC50 (A549 [2]) [µM] | also measured |
| --- | --- | --- | --- | --- |
| Active | CCCCNC(=O)c1cccc2oc(-c3ccccc3O)nc12 | 30 | 14 | – |
| Active | COC(=O)c1cccc2oc(-c3ccccc3O)nc12 | 4 | 12 | – |
| Active | CCOC(=O)c1cccc2oc(-c3ccccc3O)nc12 | 15 | 40 | – |
| Active | CNC(=O)c1cccc2oc(-c3ccccc3O)nc12 | 10 | 11 | – |

Continued, molecule first:

| SMILES | Activity [3] | IC50 (MCF7 [1]) [µM] | IC50 (A549 [2]) [µM] | also measured |
| --- | --- | --- | --- | --- |
| COC(=O)c1cccc2nc(-c3ccccc3O)oc12 | – | 7 | 35 | – |
| O=C(NCCOCCO)c1cccc2oc(-c3ccccc3O)nc12 | inactive | > 50 | 41 | – |
| COC(=O)c1cccc2oc(-c3cccc4oc(-c5ccccc5O)nc34)nc12 | – | – | – | IC50 (A549 [4]): 1 µM; IC50 (MCF7 [5]): 4.6 µM; IC50 (MCF7 [6]): 1.7 µM; IC50 (MCF7 [7]): 1.2 µM; IC50 (A549 [8]): 17 µM; IC50 (MCF7 [9]): 31 µM; IC50 (A549 [10]): 4.5 µM; IC50 (A549 [11]): 0.2 µM |
| O=C(NCCCCCCO)c1cccc2oc(-c3ccccc3O)nc12 | inactive | 31 | 39 | – |
| CO[C@@]12[C@H](COC(N)=O)C3=C(C(=O)C(C)=C(N)C3=O)N1C[C@@H]1N[C@@H]12 [MITOMYCIN] | – | – | – | IC50 (A549 [4]): 0.24 µM; IC50 (MCF7 [6]): 1.2 µM; IC50 (A549 [8]): 4.5 µM; IC50 (MCF7 [9]): 5 µM |
| O=C(OCCOCCOCCOCCO)c1cccc2oc(-c3ccccc3O)nc12 | Active | 13 | 11 | – |
| COc1ccccc1-c1nc2c(C(=O)O)cccc2o1 | – | > 50 | > 50 | – |

From ChEMBL document CHEMBL1143149, “Synthesis, metal ion binding, and biological evaluation of new anticancer 2-(2'-hydroxyphenyl)benzoxazole analogs of UK-1” (Bioorg Med Chem, 2008)
